Measured values: ChEMBL document CHEMBL1131334, “Anti-HIV agents that selectively target retroviral nucleocapsid protein zinc fingers without affecting cellular zinc finger proteins” (J Med Chem, 1998)

What was measured:
CEM-SS [1] = test: (§1) Compound concentration that provides 50% cytoprotection on CEM-SS cells and HIV-1RF was measured using XTT assay.; type: functional, cell-based; details: Homo sapiens
Outline: (§2)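 CEM-SS cells infected with HIV-1RF. EC50 is the concentration giving 50% cytoprotection. CC50 is the concentration eliciting 50% cell death.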

[2] = Therapeutic index ([…]) was evaluated; details: read-out: TI50
CEM-SS [3] = test: (§3) CC50 reflects the drug concentration that elicits 50% cell death of CEM-SS cells and HIV-1RF was measured using XTT assay.; type: functional; details: Homo sapiens; outline: as §2
[4] = test system: Human immunodeficiency virus 1; test: CC50 reflects the drug concentration that elicits 50% cell death of PBMC cultures and HIV-1RF was measured using XTT assay.; type: functional
[5] = test system: Human immunodeficiency virus 1; test: Compound concentration that provides 50% cytoprotection on PBMC cultures and HIV-1RF was measured using XTT assay.; type: functional, organism-based
[6] = test system: Human immunodeficiency virus 1; test: as §3; type: functional; details: Human immunodeficiency virus 1, CEM-SS; outline: as §2
[7] = test system: Human immunodeficiency virus 1; test: as §1; type: functional, organism-based; details: Human immunodeficiency virus 1, CEM-SS; outline: as §2

O=S1(=O)C[C@H](O)[C@H](O)CS1
EC50 (CEM-SS [1]): 6.6 µM | selectivity ratio [2]: 27.9 | CC50 (CEM-SS [3]): 184 µM

NC(=O)c1cccc(N=O)c1
CC50 [4]: 50 µM | EC50 [5]: 1.56 µM | CC50 [6]: 10.6 µM

NS(=O)(=O)c1ccc(NC(=O)c2ccccc2SSc2ccccc2C(=O)Nc2ccc(S(N)(=O)=O)cc2)cc1
EC50 [7]: 2.3 µM | selectivity ratio [2]: > 87 | CC50 [6]: > 200 µM

NC(=O)/N=N/C(N)=O [E927A]
EC50 [7]: 38 µM | selectivity ratio [2]: > 5.3 | CC50 [6]: > 200 µM
